Consider eight molecules from article PMC10512781 (Journal of medicinal chemistry, 2022).

Entries after “also recorded” stand apart in the source; their conditions may differ. Like-named read-outs stand apart in the source and are kept apart here.

For data set [1], the system named is CHO-K1 cells. As to the kind of experiment: 48 h growth inhibition by assay reagents. It is filed as cell-based, Chinese hamster. Conditions: read-out: 48 h CHO-K1 IC50; CHO-K1, 48 h.
The next data set has as its system FUBP1. Conditions: NMR study; cited from earlier work.
Data set [2] deals with p21 protein in L3.6pl cells. As to the kind of experiment: Western blot, p21 protein level. In kind it is cell-based, human. Conditions: 24 h. The essentials: (§1)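 L3.6pl cells (400,000 in 2 mL RPMI 1640, 10% FBS, 1% antibiotic–antimycotic) held overnight at 37 °C, 5% CO2, then treated 24 h with test compound or DMSO. Lysed in RIPA with protease and phosphatase inhibitors. Membranes blocked in 5% skim milk/PBST for 1 h, primary antibody overnight at 4 °C (c-Myc 1:1000, FUBP1 1:1000, p21 1:100, GAPDH 1:40,000), secondary 1 h, chemiluminescence on X-ray film. Repeated at least three times.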

The subject of data set [3] is c-Myc protein in L3.6pl cells. Description: Western blot, c-Myc protein level. Conditions: 24 h. It is filed as cell-based, human. The essentials:
as §1
In general terms: A western blot detects proteins with antibodies after separation by electrophoresis.

Data set [4] deals with polyamine import in L3.6pl cells. Description: Radiolabeled spermidine. It is filed as cell-based, human. Conditions: for basal 3H-Spd uptake: 24 h treatment prior to 3H-Spd for 15 min; for 3H-Spd import in combination with DFMO vs DFMO-only: 72 h with DFMO + compound prior to 3H-Spd for 15 min. The essentials: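 L3.6pl cells pretreated 24 h with test compound, then exposed to 3H-spermidine for 15 min. Radioactive counts normalised to lysate protein measured by BCA assay. Triplicate conditions; reported as pmol 3H-Spd/μg protein ± standard deviation.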

In data set [5] the test system is CHO-K1 cells. As to the kind of experiment: Cytotoxicity assay. Conditions: CHO-K1, 384-well; maximum tolerated concentration (≥90% relative growth). In kind it is cell-based, Chinese hamster.
Data set [6] relates to L3.6pl pancreatic cancer cells. Conditions: DFMO 8 mM, 48 h, cited from earlier work.
The test system of data set [7] is FUBP1 protein in L3.6pl cells. Description: Western blot, FUBP1 protein level. Conditions: 24 h. In kind it is cell-based, human. The essentials: as §1
Data set [8] addresses T1, GST-FUBP1 (KH3-KH4) binding to FUSE oligo (Oligo-KH4) (Homo sapiens, UniProt Q96AE4).
T1 sequence (Q96AE4 278-447 limits assumed): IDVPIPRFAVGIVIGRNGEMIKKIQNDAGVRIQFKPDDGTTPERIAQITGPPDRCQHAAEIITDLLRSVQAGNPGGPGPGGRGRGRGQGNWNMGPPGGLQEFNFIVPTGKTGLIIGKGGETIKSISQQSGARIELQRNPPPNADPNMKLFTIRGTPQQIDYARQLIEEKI
As to the kind of experiment: Gel shift assay. Conditions: 30 and 60 μM vs DMSO control. In general terms: In EMSA bound probe runs differently from free probe, usually more slowly.

The target in data set [9] is T2, FUBP1 binding to the FUSE c-myc promoter region in L3.6pl cells (Homo sapiens, UniProt Q96AE4).
T2 sequence (Q96AE4 1-644): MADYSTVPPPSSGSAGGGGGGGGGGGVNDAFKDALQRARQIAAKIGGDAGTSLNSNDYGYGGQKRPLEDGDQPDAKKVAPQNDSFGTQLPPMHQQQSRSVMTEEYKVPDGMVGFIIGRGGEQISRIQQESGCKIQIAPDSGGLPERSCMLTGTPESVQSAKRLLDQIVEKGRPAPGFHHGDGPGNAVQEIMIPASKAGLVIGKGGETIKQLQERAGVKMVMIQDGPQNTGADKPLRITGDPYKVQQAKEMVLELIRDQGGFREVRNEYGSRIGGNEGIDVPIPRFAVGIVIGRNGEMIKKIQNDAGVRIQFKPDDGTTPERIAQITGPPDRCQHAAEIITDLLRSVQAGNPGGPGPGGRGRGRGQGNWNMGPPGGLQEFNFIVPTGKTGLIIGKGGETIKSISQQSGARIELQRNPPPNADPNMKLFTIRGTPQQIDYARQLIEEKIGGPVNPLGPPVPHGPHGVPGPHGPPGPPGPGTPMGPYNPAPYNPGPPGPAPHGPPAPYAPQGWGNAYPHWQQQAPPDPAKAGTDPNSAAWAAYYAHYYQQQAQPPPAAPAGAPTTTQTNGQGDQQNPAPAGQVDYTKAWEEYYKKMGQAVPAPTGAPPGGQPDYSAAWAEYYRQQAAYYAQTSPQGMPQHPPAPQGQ
As to the kind of experiment: Chromatin immunoprecipitation. It is filed as cell-based. Conditions: 60 μM, 24 h, vs untreated. The essentials:
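L3.6pl cells seeded at 300,000 cells/mL in RPMI 1640 with 10% FBS and 1% antibiotic–antimycotic, then held overnight at 37 °C, 5% CO2. Treated 24 h with test compound (60 μM) or 0.6% DMSO, then fixed in 1% formalin for 10 min. Sonicated chromatin (20–25 μg) was precleared and immunoprecipitated overnight at 4 °C with FUBP1 antibody, with H4Ac and rabbit IgG controls. Samples were de-crosslinked overnight at 65 °C, and FUSE c-Myc DNA measured by q-PCR. Mean fold change ± S.E.M., n = 2.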

For data set [10], the system named is native polyamine levels in L3.6pl cells. As to the kind of experiment: Intracellular polyamine quantitation by HPLC. Conditions: 60 μM, 24 h, vs vehicle (0.6% DMSO). It is filed as cell-based, human. The essentials: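 Polyamines measured by HPLC. L3.6pl cells seeded at 100,000 cells/mL in RPMI 1640 with 250 μM aminoguanidine and held overnight at 37 °C, 5% CO2. Next day treated with test compound (60 μM) or 0.6% DMSO vehicle for 24 h at 37 °C, then intracellular native polyamines quantified.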

In data set [11] the test system is c-Myc mRNA in L3.6pl cells. As to the kind of experiment: qRT-PCR, c-Myc mRNA. Conditions: 24 h, qRT-PCR vs matched vehicle control. It is filed as cell-based, human. The essentials: (§2)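 For qRT-PCR, L3.6pl cells (400,000) in RPMI 1640 with 10% FBS and 1% antibiotic–antimycotic were seeded in 6-well dishes and held overnight at 37 °C, 5% CO2. Next day they were treated with test compound or DMSO vehicle at 37 °C, then mRNA was measured by quantitative real-time PCR.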
A general note: In qPCR the cycle at which signal appears reflects the starting amount.

The subject of the next data set is p21 mRNA in L3.6pl cells. As to the kind of experiment: qRT-PCR, p21 mRNA. In kind it is cell-based, human. Conditions: 24 h, qRT-PCR vs matched vehicle control. The essentials:
as §2

For the next data set, the system named is CHO cells. Conditions: at 1 mM; cited from earlier work.
Data set [12] has as its system human pancreatic cancer cell lines. Conditions: at 300 μM; cited from earlier work.

One may read the IC50 as the concentration that gives 50% inhibition. Regarding `NCCCCNCCCCNCc1c2ccccc2cc2ccccc12` [Ant44, N^1-(9-anthracenylmethyl)-homospermidine], the half-inhibitory concentration (IC50) in the data set with CHO-K1 cells [1] came out at 2 µM.

In the case of `Nc1ccccc1C(=O)O` [anthranilic acid], the “binding to FUBP1” value in the data set on FUBP1 is “very low affinity”.

For the molecule `COc1ccccc1C(=O)Nc1ccc(N2CCC(Oc3ccccc3)CC2)cc1C(=O)O` [Compound 63, 2-(2-Methoxybenzamido)-5-(4-phenoxypiperidin-1-yl)benzoic Acid], in [2], the p21 protein expression entry was “increased p21 protein levels”. Further, in [3], the c-Myc protein expression result is “reduced c-Myc”.

`CNCCCCNCCCCNCc1cc(CNCCCCNCCCCNC)cc(CNCCCCNCCCCNC)c1.Cl.Cl.Cl.Cl.Cl.Cl.Cl.Cl.Cl` [Compound 5]: in data set [4], the “basal 3H-Spd uptake” value is on record as “blocked significant spermidine uptake” and the “3H-Spd import in combination with DFMO vs DFMO-only” value is “statistically significant reduction in ^3H-Spd import”.

Take `COc1ccccc1C(=O)Nc1ccc(N2CCN(Cc3ccccn3)CC2)cc1C(=O)O` [Compound 54, 2-(2-Methoxybenzamido)-5-(4-(pyridin-2-ylmethyl)piperazin-1-yl)benzoic Acid]: in the data set on CHO-K1 cells [5], the “Cytotoxicity MTC” value was over 40 µM.

Consider `NCCC[C@](N)(C(=O)O)C(F)F` [DFMO, difluoromethylornithine], for which, in data set [6] (with rescuing spermidine 1 μM), the “relative growth (compared to an untreated control)” value is 103%. In data set [6] (with spermidine 1 μM), the intracellular putrescine entry is listed as “no detectable intracellular putrescine”, the intracellular spermidine is 6.4 nmol/mg protein and the intracellular spermine is given as 17.4 nmol spermine/mg protein. Also, in data set [6], the intracellular putrescine entry is recorded as “no detectable intracellular putrescine”, the intracellular spermidine is given as 2.1 nmol/mg protein, the intracellular spermine is reported as 18.6 nmol spermine/mg protein and the “relative growth (compared to an untreated control)” value is listed as 64%.

Regarding `COc1ccc(C(=O)Nc2ccc(N3CCN(c4cc(Cl)ccc4C)CC3)cc2C(=O)O)cc1` [Compound 9, 5-[4-(5-Chloro-2-methyl-phenyl)-piperazin-1-yl]-2-(4-methoxybenzoylamino)-benzoic Acid], the FUBP1 protein levels entry in data set [7] was “did not affect FUBP1 protein levels”. For the same molecule, the “FUBP1 (KH3-KH4)-FUSE DNA bound complex” value in [8] is listed as “dose-dependent decrease”. Besides, the “FUSE c-Myc DNA pulled down with FUBP1 antibody” value in data set [9] is “reduced levels of c-Myc FUSE DNA”. Further, in data set [10], the intracellular polyamine levels result is reported as “significantly lower polyamine levels”. Moreover, in data set [11], the “c-Myc mRNA level” value was “significantly decreased for c-Myc”. In data set [2], the p21 protein expression result is on record as “increased p21 protein expression in a dose-dependent manner; also recorded: superior in terms of inducing p21”. Further, the c-Myc protein expression entry in data set [3] is given as “reduced c-Myc protein expression”. Further, the “p21 mRNA level” value in the data set on p21 mRNA in L3.6pl cells is on record as “increased for p21”. In data set [4], the “basal 3H-Spd uptake” value is listed as “did not block the uptake of ^3H-Spd” and the “3H-Spd import in combination with DFMO vs DFMO-only” value is “did not significantly inhibit ^3H-Spd import”.

As to `N=C(N)NN` [AG, aminoguanidine], the toxicity entry (in the data set on CHO cells; in data set [12]) was “not toxic” each time.
